The values below come from ChEMBL document CHEMBL4002574, “Structure-based exploration and exploitation of the S4 subsite of norovirus 3CL protease in the design of potent and permeable inhibitors” (Eur J Med Chem, 2017).

Data set [1] is described as follows: Inhibition of Norovirus 3CL protease preincubated for 30 mins followed by addition of Edans-DFHLQ/GP-Dabcyl as substrate measured after 1 hr by FRET assay. The essentials: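 Protease preincubated 30 min at 37°C with serially diluted compound or DMSO in 20 mM HEPES pH 8, 200 mM NaCl, 0.4 mM EDTA, 60% glycerol, 6 mM DTT; Edans-DFHLQ/GP-Dabcyl substrate then added. Fluorescence (ex 360/em 460 nm) read 1 h later; background (substrate, no protease) subtracted; IC50 from variable-slope dose-response fit.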

Another data set relates to Norovirus. The data set can be described thus: Antiviral activity Norovirus infected in human HG23 cells assessed as decrease in viral RNA level measured after 48 hrs by qRT-PCR analysis. Type of data set: functional, cell-based. Conditions: HG23, 48 h. The essentials: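 Norwalk virus replicon-bearing HG23 cells, confluent and semi-confluent, exposed 48 h to compound (up to 100 μM) or DMSO (<0.1%) in medium. Total RNA extracted, viral genome quantified by real-time qRT-PCR; EC50 derived from concentration-response data.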
Background: In qPCR the cycle at which signal appears reflects the starting amount.

Data set [2] can be described thus: Cytotoxicity against human HG23 cells measured after 72 hrs by […] CytoTox-96 non-radioactive assay. Type of data set: cell-based.

On to `O=C[C@H](C[C@@H]1CCNC1=O)NC(=O)[C@H](CC1CCCCC1)NS(=O)(=O)c1cccs1`, for which the IC50 (commonly the point on the concentration scale where inhibition reaches its midpoint) in data set [1] worked out at 10400 nM. In addition, the EC50 (commonly the concentration at which the effect is half-maximal) with Norovirus was 8500 nM. The CC50 (in general, the concentration giving 50% cytotoxicity) at 72 h in data set [2] is above 100000 nM.

Take `O=C1NCC[C@H]1C[C@H](NC(=O)[C@H](CC1CCCCC1)NS(=O)(=O)c1cccc(Cl)c1)C(O)S(=O)(=O)O` (stereo partly specified): in data set [1], it took 5700 nM to reach half-maximal inhibition (IC50). Besides, the concentration giving a half-maximal response (EC50) in the data set with Norovirus was determined as 1900 nM. Besides, in data set [2], the cytotoxic concentration (CC50) at 72 h was above 100000 nM.

`O=C1NCC[C@H]1C[C@H](NC(=O)[C@H](CC1CCCCC1)NS(=O)(=O)c1ccc(-c2ccccc2)cc1)C(O)S(=O)(=O)O` (stereo partly specified) yielded a 50% inhibitory concentration (IC50) in data set [1] of 1100 nM. In the data set with Norovirus, the concentration giving a half-maximal response (EC50) was 1200 nM. In addition, the CC50 at 72 h in data set [2] was above 100000 nM.

For the molecule `O=C[C@H](C[C@@H]1CCNC1=O)NC(=O)[C@H](CC1CCCCC1)NS(=O)(=O)CCN1C(=O)c2ccccc2C1=O`, half-maximal inhibition in data set [1] (IC50) required 2500 nM. Moreover, the EC50 in the data set with Norovirus stood at 2300 nM. The cytotoxic concentration (CC50) at 72 h in data set [2] was above 100000 nM.

`O=C[C@H](C[C@@H]1CCNC1=O)NC(=O)[C@H](CC1CCCCC1)NS(=O)(=O)c1ccc(F)cc1`: in data set [1], the IC50 was found to be 4800 nM. Moreover, the EC50 in the data set with Norovirus was found to be 2000 nM. In data set [2], the half-maximal cytotoxic concentration (CC50) at 72 h is above 100000 nM.

In the case of `O=C[C@H](C[C@@H]1CCNC1=O)NC(=O)[C@H](CC1CCCCC1)NS(=O)(=O)Cc1ccccc1`, in data set [1], the concentration for half-maximal inhibition (IC50) came to 4500 nM. In the data set on Norovirus, the concentration for a half-maximal effect (EC50) is 4100 nM. Further, in data set [2], the 50% cytotoxic concentration (CC50) at 72 h was above 100000 nM.

In data set [1], `COc1ccc(OCCCS(=O)(=O)N[C@@H](CC2CCCCC2)C(=O)N[C@@H](C[C@@H]2CCNC2=O)C(O)S(=O)(=O)O)cc1` (stereo partly specified) showed a 50% inhibitory concentration (IC50) of 1600 nM. Moreover, the EC50 with Norovirus worked out at 200 nM. For the same molecule, in data set [2], the CC50 at 72 h is above 100000 nM.

Consider `O=C[C@H](C[C@@H]1CCNC1=O)NC(=O)[C@H](CC1CCCCC1)NS(=O)(=O)c1ccc(-c2ccccc2)cc1`, for which half-maximal inhibition in data set [1] (IC50) was put at 1300 nM. The half-maximal effective concentration (EC50) with Norovirus was found to be 1300 nM. Also, the CC50 at 72 h in data set [2] is above 100000 nM.

In data set [1], `O=C[C@H](C[C@@H]1CCNC1=O)NC(=O)[C@H](CC1CCCCC1)NS(=O)(=O)CCc1ccccc1` registered a 50% inhibitory concentration (IC50) of 1800 nM. Besides, the EC50 with Norovirus was 700 nM. Further, in data set [2], the 50% cytotoxic concentration (CC50) at 72 h is above 100000 nM.

In data set [1], `O=C1NCC[C@H]1C[C@H](NC(=O)[C@H](CC1CCCCC1)NS(=O)(=O)c1ccc(Cl)cc1)C(O)S(=O)(=O)O` (stereo partly specified) had an IC50 of 5100 nM. Moreover, the 50% effective concentration (EC50) in the data set with Norovirus was 7200 nM. In data set [2], the half-maximal cytotoxic concentration (CC50) at 72 h was above 100000 nM.

`O=C1NCC[C@H]1C[C@H](NC(=O)[C@H](CC1CCCCC1)NS(=O)(=O)CCN1C(=O)c2ccccc2C1=O)C(O)S(=O)(=O)O` (stereo partly specified) registered an IC50 in data set [1] of 2600 nM. Moreover, the concentration for a half-maximal effect (EC50) in the data set on Norovirus stood at 2100 nM. The 50% cytotoxic concentration (CC50) at 72 h in data set [2] was above 100000 nM.

Regarding `CCCCCCCCCCOC(=O)N[C@@H](CC1CCCCC1)C(=O)N[C@H](C=O)C[C@@H]1CCNC1=O`, the IC50 in data set [1] was 300 nM. Also, the EC50 in the data set on Norovirus was determined as 100 nM. The CC50 at 72 h in data set [2] amounted to 32100 nM.

Molecule `O=C(N[C@@H](CC1CCCCC1)C(=O)N[C@@H](C[C@@H]1CCNC1=O)C(O)S(=O)(=O)O)OCCc1cccc(Cl)c1` (stereo partly specified) returned an IC50 in data set [1] of 500 nM. Further, the EC50 with Norovirus was 100 nM. Also, in data set [2], the CC50 at 72 h came to 46700 nM.

On to `O=C[C@H](C[C@@H]1CCNC1=O)NC(=O)[C@H](CC1CCCCC1)NS(=O)(=O)c1cccc(Cl)c1`, for which the 50% inhibitory concentration (IC50) in data set [1] came to 5500 nM. Also, the EC50 in the data set on Norovirus amounted to 2300 nM. Also, the CC50 at 72 h in data set [2] is above 100000 nM.

In data set [1], `O=C[C@H](C[C@@H]1CCNC1=O)NC(=O)[C@H](CC1CCCCC1)NS(=O)(=O)c1ccccc1` displayed a half-inhibitory concentration (IC50) of 8500 nM. Besides, in the data set on Norovirus, the concentration for a half-maximal effect (EC50) amounted to 9500 nM. The 50% cytotoxic concentration (CC50) at 72 h in data set [2] was above 100000 nM.

In the case of `O=C[C@H](C[C@@H]1CCNC1=O)NC(=O)[C@H](CC1CCCCC1)NS(=O)(=O)CCc1cccc(Cl)c1`, in data set [1], 2300 nM corresponded to half-maximal inhibition (IC50). For the same molecule, the EC50 in the data set on Norovirus was 1100 nM. Further, the CC50 at 72 h in data set [2] is above 100000 nM.

For the molecule `O=C1NCC[C@H]1C[C@H](NC(=O)[C@H](CC1CCCCC1)NS(=O)(=O)CCc1cccc(Cl)c1)C(O)S(=O)(=O)O` (stereo partly specified), in data set [1], the IC50 turned out to be 1900 nM. Besides, in the data set with Norovirus, the 50% effective concentration (EC50) turned out to be 800 nM. Besides, the CC50 at 72 h in data set [2] was above 100000 nM.

For `CCCCCCCCS(=O)(=O)N[C@@H](CC1CCCCC1)C(=O)N[C@@H](C[C@@H]1CCNC1=O)C(O)S(=O)(=O)O` (stereo partly specified), the half-maximal inhibitory concentration (IC50) in data set [1] was found to be 1100 nM. In addition, the EC50 in the data set on Norovirus was 200 nM. For the same molecule, the CC50 at 72 h in data set [2] was determined as 35400 nM.

In the case of `O=C[C@H](C[C@@H]1CCNC1=O)NC(=O)[C@H](CC1CCCCC1)NS(=O)(=O)c1ccc(Cl)cc1`, half-maximal inhibition in data set [1] (IC50) was put at 5800 nM. Further, the 50% effective concentration (EC50) in the data set on Norovirus amounted to 3500 nM. Besides, in data set [2], the CC50 at 72 h was above 100000 nM.

In data set [1], `O=C1NCC[C@H]1C[C@H](NC(=O)[C@H](CC1CCCCC1)NS(=O)(=O)c1ccccc1)C(O)S(=O)(=O)O` (stereo partly specified) registered an IC50 of 13500 nM. For the same molecule, the half-maximal effective concentration (EC50) with Norovirus is 12300 nM. Further, the CC50 at 72 h in data set [2] is above 100000 nM.

Turning to `O=C1NCC[C@H]1C[C@H](NC(=O)[C@H](CC1CCCCC1)NS(=O)(=O)c1cccs1)C(O)S(=O)(=O)O` (stereo partly specified), half-maximal inhibition in data set [1] (IC50) was put at 8500 nM. Further, the EC50 in the data set on Norovirus turned out to be 8100 nM. For the same molecule, the CC50 at 72 h in data set [2] was above 100000 nM.

In data set [1], `O=C1NCC[C@H]1C[C@H](NC(=O)[C@H](CC1CCCCC1)NS(=O)(=O)Cc1ccccc1)C(O)S(=O)(=O)O` (stereo partly specified) showed an IC50 of 4300 nM. The EC50 in the data set on Norovirus was found to be 4300 nM. For the same molecule, the CC50 at 72 h in data set [2] was above 100000 nM.

As to `CCCCCCCCCCOC(=O)N[C@@H](CC1CCCCC1)C(=O)N[C@@H](C[C@@H]1CCNC1=O)C(O)S(=O)(=O)O` (stereo partly specified), it took 400 nM to reach half-maximal inhibition in data set [1] (IC50). For the same molecule, in the data set with Norovirus, the EC50 was 200 nM. For the same molecule, in data set [2], the half-maximal cytotoxic concentration (CC50) at 72 h amounted to 34500 nM.

In the case of `O=C[C@H](C[C@@H]1CCNC1=O)NC(=O)[C@H](CC1CCCCC1)NS(=O)(=O)Cc1ccc(Cl)cc1`, the concentration for half-maximal inhibition (IC50) in data set [1] is 1800 nM. Further, in the data set on Norovirus, the EC50 is 2400 nM. Further, in data set [2], the half-maximal cytotoxic concentration (CC50) at 72 h is above 100000 nM.

In data set [1], `O=C1NCC[C@H]1C[C@H](NC(=O)[C@H](CC1CCCCC1)NS(=O)(=O)CCc1ccccc1)C(O)S(=O)(=O)O` (stereo partly specified) yielded an IC50 of 2100 nM. In addition, in the data set with Norovirus, the EC50 worked out at 800 nM. Moreover, the CC50 at 72 h in data set [2] is above 100000 nM.

In data set [1], `O=C[C@H](C[C@@H]1CCNC1=O)NC(=O)[C@H](CC1CCCCC1)NC(=O)OCCOCc1ccccc1` displayed a half-maximal inhibitory concentration (IC50) of 2100 nM. Further, in the data set on Norovirus, the EC50 was 200 nM. Besides, the CC50 at 72 h in data set [2] is above 100000 nM.

In turn, `CCCCCCCCS(=O)(=O)N[C@@H](CC1CCCCC1)C(=O)N[C@H](C=O)C[C@@H]1CCNC1=O` came in with an IC50 in data set [1] of 1200 nM. In the data set on Norovirus, the EC50 was 300 nM. For the same molecule, the CC50 at 72 h in data set [2] was 33800 nM.

`COc1ccc(OCCCS(=O)(=O)N[C@@H](CC2CCCCC2)C(=O)N[C@H](C=O)C[C@@H]2CCNC2=O)cc1` registered an IC50 in data set [1] of 1800 nM. In addition, in the data set with Norovirus, the EC50 worked out at 200 nM. Further, the 50% cytotoxic concentration (CC50) at 72 h in data set [2] was above 100000 nM.

`O=C(N[C@@H](CC1CCCCC1)C(=O)N[C@@H](C[C@@H]1CCNC1=O)C(O)S(=O)(=O)O)OCCOCc1ccccc1` (stereo partly specified) came in with a half-maximal inhibitory concentration (IC50) in data set [1] of 1600 nM. In the data set on Norovirus, the 50% effective concentration (EC50) was 300 nM. The CC50 at 72 h in data set [2] is above 100000 nM.

`O=C1NCC[C@H]1C[C@H](NC(=O)[C@H](CC1CCCCC1)NS(=O)(=O)c1ccc(F)cc1)C(O)S(=O)(=O)O` (stereo partly specified): the IC50 in data set [1] turned out to be 6200 nM. Besides, in the data set with Norovirus, the EC50 amounted to 2100 nM. For the same molecule, the CC50 at 72 h in data set [2] was above 100000 nM.

`O=C[C@H](C[C@@H]1CCNC1=O)NC(=O)[C@H](CC1CCCCC1)NC(=O)OCCc1cccc(Cl)c1` registered an IC50 in data set [1] of 600 nM. In addition, the 50% effective concentration (EC50) in the data set with Norovirus was 100 nM. Also, the CC50 at 72 h in data set [2] amounted to 43200 nM.

Consider `O=C1NCC[C@H]1C[C@H](NC(=O)[C@H](CC1CCCCC1)NS(=O)(=O)Cc1ccc(Cl)cc1)C(O)S(=O)(=O)O` (stereo partly specified), for which, in data set [1], the half-inhibitory concentration (IC50) amounted to 1200 nM. In addition, the 50% effective concentration (EC50) with Norovirus turned out to be 2200 nM. For the same molecule, in data set [2], the CC50 at 72 h was above 100000 nM.
